Test results taken from ChEMBL document CHEMBL1153769, “Novel modified steroid derivatives of androstanolone as chemotherapeutic anti-cancer agents” (Eur J Med Chem, 2009).

Columns and labels:
[1] = system: HepG2; assay: Antitumor activity against human HepG2 cells incubated with drug dissolved in olive oil after 48 hrs by MTT assay; format: functional, cell-based; conditions: HepG2, 48 h
Summary of the method: (§1)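 HepG2 cells (trypan blue viability >97%) grown in RPMI-1640 with L-glutamine and 10% fetal calf serum, seeded at 3×10³ cells/well. Compounds in olive oil or DMSO were tested at 10, 50 and 100 for 24, 48 and 72 h. MTT (0.5 mg/ml) added, formazan dissolved in DMSO, OD read at 570 nm (ref 690 nm). Reported as % growth inhibition vs control; run in triplicate.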

[2] = system: HepG2; assay: Antitumor activity against human HepG2 cells incubated with drug dissolved in olive oil after 72 hrs by MTT assay; format: functional, cell-based; conditions: HepG2, 72 h; summary of the method: as §1
[3] = system: HepG2; assay: Antitumor activity against human HepG2 cells incubated with drug dissolved in DMSO after 48 hrs by MTT assay; format: functional, cell-based; conditions: HepG2, 48 h; summary of the method: as §1
[4] = system: HepG2; assay: Antitumor activity against human HepG2 cells incubated with drug dissolved in DMSO after 72 hrs by MTT assay; format: functional, cell-based; conditions: HepG2, 72 h; summary of the method: as §1
[5] = system: Mus musculus; assay: Toxicity in mouse EAC cells transplanted Swiss albino mouse assessed as change in hematocrit content at 25 mg/kg. ip dissolved in DMSO for 14 days measured after final dose by 18 hrs fasting; format: organism-based, Ehrlich; design: dose 25 mg/kg, route intraperitoneal; conditions: in vivo
Summary of the method: (§2)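 Mice (n = 5/group) given 2×10⁶ EAC cells in 0.2 ml i.p. Treatment was 25 mg/kg b.wt. i.p. in DMSO, every other day for 14 days. Animals were fasted 18 h after the last dose, then sacrificed. Tumour volume, haemoglobin, haematocrit, total WBC and body weight recorded. Normal and untreated EAC groups served as controls. Mean ± SE.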

[6] = system: Mus musculus; assay: Toxicity in mouse EAC cells transplanted Swiss albino mouse assessed as change in hemoglobin content at 25 mg/kg. ip dissolved in DMSO for 14 days measured after final dose by 18 hrs fasting; format: organism-based, Ehrlich; design: dose 25 mg/kg, route intraperitoneal; conditions: in vivo; summary of the method: as §2
[7] = system: Mus musculus; assay: Toxicity in mouse EAC cells transplanted Swiss albino mouse assessed as change in total WBC content at 25 mg/kg. ip dissolved in DMSO for 14 days measured after final dose by 18 hrs fasting; format: organism-based, Ehrlich; design: dose 25 mg/kg, route intraperitoneal; conditions: in vivo; summary of the method: as §2
[8] = system: Mus musculus; assay: Toxicity in mouse EAC cells transplanted Swiss albino mouse assessed as decrease in body weight at 25 mg/kg. ip dissolved in DMSO for 14 days measured after final dose by 18 hrs fasting; format: organism-based, Ehrlich; design: dose 25 mg/kg, route intraperitoneal; scale not given: the % may be the effect or the level left; conditions: in vivo; summary of the method: as §2
[9] = Antitumor activity in mouse EAC cells transplanted in Swiss albino mouse assessed as decrease in tumor volume at 25 mg/kg. ip dissolved in DMSO for 14 days measured after final dose by 18 hrs fasting; format: functional, Ehrlich; design: unit not given here; conditions: route intraperitoneal; summary of the method: as §2
[10] = species on record: Mus musculus; assay: Toxicity in mouse EAC cells transplanted Swiss albino mouse assessed as loss of appetite; format: organism-based; conditions: ehrlich
[11] = species on record: Mus musculus; assay: Toxicity in mouse EAC cells transplanted Swiss albino mouse assessed as induction of dizziness; format: organism-based; conditions: ehrlich
[12] = species on record: Mus musculus; assay: Toxicity in mouse EAC cells transplanted Swiss albino mouse assessed as induction of errection of hair; format: organism-based; conditions: ehrlich
[13] = species on record: Mus musculus; assay: Toxicity in mouse EAC cells transplanted Swiss albino mouse assessed as induction of hypothermia; format: organism-based; conditions: ehrlich
[14] = system: Mus musculus; assay: Toxicity in mouse EAC cells transplanted Swiss albino mouse assessed as change in hematocrit content at 20 mg/kg. ip dissolved in DMSO for 14 days measured after final dose by 18 hrs fasting; format: organism-based, Ehrlich; design: dose 20 mg/kg, route intraperitoneal; conditions: in vivo
Summary of the method: (§3)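 Reference-drug group (n = 5): mice given 2×10⁶ EAC cells in 0.2 ml i.p., then 20 mg/kg b.wt. for 14 days. Fasted 18 h after the last dose, then sacrificed. Tumour volume, haemoglobin, haematocrit, total WBC and body weight measured against normal and untreated EAC groups. Mean ± SE.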

[15] = system: Mus musculus; assay: Toxicity in mouse EAC cells transplanted Swiss albino mouse assessed as change in total WBC content at 20 mg/kg. ip dissolved in DMSO for 14 days measured after final dose by 18 hrs fasting; format: organism-based, Ehrlich; design: dose 20 mg/kg, route intraperitoneal; conditions: in vivo; summary of the method: as §3
[16] = system: Mus musculus; assay: Toxicity in mouse EAC cells transplanted Swiss albino mouse assessed as decrease in body weight at 20 mg/kg. ip dissolved in DMSO for 14 days measured after final dose by 18 hrs fasting; format: functional, Ehrlich; design: scale not given: the % may be the effect or the level left; conditions: route intraperitoneal; summary of the method: as §3
[17] = Antitumor activity in mouse EAC cell transplanted in Swiss albino mouse assessed as decrease in tumor volume at 20 mg/kg. ip dissolved in DMSO for 14 days measured after final dose by 18 hrs fasting; format: functional, Ehrlich; conditions: route intraperitoneal; summary of the method: as §3

CC(=O)O[C@H]1CC[C@H]2[C@@H]3CC[C@H]4Cc5c(C#N)c(N)n(-c6ccccc6)c(=S)c5C[C@]4(C)[C@H]3CC[C@]12C
IC50 [1]: 48 µM | IC50 [2]: 40 µM | IC50 [3]: > 100 µM | IC50 [4]: > 100 µM | Activity [5]: 33.8% | Activity [6]: 12.6% | Activity [7]: 5.75 /10'3mm'-3 | Activity [8]: 18% | Activity [9]: 0 | Activity [10]: Non-toxic | Activity [11]: Non-toxic | Activity [12]: Non-toxic | Activity [13]: Non-toxic

COc1ccc(C2Oc3nc(N)c(C#N)c(N)c3C3=C2C[C@@]2(C)[C@@H](CC[C@@H]4[C@@H]2CC[C@]2(C)[C@@H](OC(C)=O)CC[C@@H]42)C3)cc1 (some centres undefined)
IC50 [1]: 48 µM | IC50 [2]: 41 µM | IC50 [3]: 95 µM | IC50 [4]: > 100 µM | Activity [5]: 38.3% | Activity [6]: 12.65% | Activity [7]: 7.35 /10'3mm'-3 | Activity [8]: 21.5% | Activity [9]: 0 | Activity [10]: Non-toxic | Activity [11]: Non-toxic | Activity [12]: Non-toxic | Activity [13]: Non-toxic

CC(=O)O[C@H]1CC[C@H]2[C@@H]3CC[C@H]4CNC(=O)CC[C@]4(C)[C@H]3CC[C@]12C
IC50 [1]: 47 µM | IC50 [2]: 35 µM | IC50 [3]: 42 µM | IC50 [4]: 40 µM | Activity [5]: 38.56% | Activity [6]: 12.96% | Activity [7]: 6.46 /10'3mm'-3 | Activity [8]: 20.33% | Activity [9]: 0 | Activity [10]: Non-toxic | Activity [11]: Non-toxic | Activity [12]: Non-toxic | Activity [13]: Non-toxic

CC(=O)O[C@H]1CC[C@H]2[C@@H]3CC[C@H]4CC5=C(C[C@]4(C)[C@H]3CC[C@]12C)C(c1ccccc1)OC(N)=C5C#N (some centres undefined)
IC50 [1]: 46 µM | IC50 [2]: 30 µM | IC50 [3]: 81 µM | IC50 [4]: 73 µM | Activity [5]: 36.6% | Activity [6]: 12.5% | Activity [7]: 5.9 /10'3mm'-3 | Activity [8]: 18.66% | Activity [9]: 0 | Activity [10]: Non-toxic | Activity [11]: Non-toxic | Activity [12]: Non-toxic | Activity [13]: Non-toxic

CC(=O)O[C@H]1CC[C@H]2[C@@H]3CC[C@H]4C/C(=N/n5c(-c6ccccc6)csc5=S)CC[C@]4(C)[C@H]3CC[C@]12C
IC50 [1]: 47 µM | IC50 [2]: 37 µM | IC50 [3]: 85 µM | IC50 [4]: 90 µM | Activity [5]: 42.7% | Activity [6]: 10.7% | Activity [7]: 5.66 /10'3mm'-3 | Activity [8]: 20% | Activity [9]: 0 | Activity [10]: Non-toxic | Activity [11]: Non-toxic | Activity [12]: Non-toxic | Activity [13]: Non-toxic

O=c1[nH]cc(F)c(=O)[nH]1 [FLUOROURACIL]
Activity [14]: 10.73% | Activity [15]: 6.4 /10'3mm'-3 | Activity [16]: 23% | Activity [17]: 0 mL⁻¹
